Source: ChEMBL document CHEMBL1641437, “New furin inhibitors based on weakly basic amidinohydrazones” (Bioorg Med Chem Lett, 2011)

Columns and labels:
Furin = Furin (Homo sapiens, UniProt P09958); assay: Inhibition of human recombinant furin by fluorescence plate reader analysis
In short: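 Recombinant human furin, 0.95 nM, with fluorogenic pyroGlu-Arg-Thr-Lys-Arg-AMC at 5, 20 and 50 substrate concentrations, in 100 mM HEPES pH 7.0 with 0.2% Triton X-100, 2 mM CaCl2, 0.02% sodium azide, 1 mg/mL BSA; room temperature. AMC release read by fluorescence (ex 380, em 460 nm); Ki obtained by Dixon plot.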

[1] = molecular target: T1, Subtilisin Carlsberg (Bacillus licheniformis) (UniProt P00780); assay: Inhibition of Bacillus licheniformis subtilisin at 100 uM relative to control
T1 sequence (whole entry): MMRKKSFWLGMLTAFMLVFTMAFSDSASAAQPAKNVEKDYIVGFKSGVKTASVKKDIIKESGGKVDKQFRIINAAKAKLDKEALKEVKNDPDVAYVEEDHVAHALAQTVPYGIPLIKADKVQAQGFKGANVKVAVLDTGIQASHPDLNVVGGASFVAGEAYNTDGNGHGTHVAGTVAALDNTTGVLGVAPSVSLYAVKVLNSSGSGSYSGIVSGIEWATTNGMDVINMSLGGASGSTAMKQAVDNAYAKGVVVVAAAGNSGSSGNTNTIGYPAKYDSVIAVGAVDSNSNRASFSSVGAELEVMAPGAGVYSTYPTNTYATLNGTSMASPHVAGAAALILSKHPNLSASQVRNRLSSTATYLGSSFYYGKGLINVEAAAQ

Prothrombin = Prothrombin (Homo sapiens, UniProt P00734); assay: Inhibition of thrombin
[2] = Inhibition of trypsin
Coagulation factor X = Coagulation factor X (Homo sapiens, UniProt P00742); assay: Inhibition of factor 10a
Plasminogen = Plasminogen (Homo sapiens, UniProt P00747); assay: Inhibition of plasmin
Chain of Plasminogen (P00747 97-580 limits assumed): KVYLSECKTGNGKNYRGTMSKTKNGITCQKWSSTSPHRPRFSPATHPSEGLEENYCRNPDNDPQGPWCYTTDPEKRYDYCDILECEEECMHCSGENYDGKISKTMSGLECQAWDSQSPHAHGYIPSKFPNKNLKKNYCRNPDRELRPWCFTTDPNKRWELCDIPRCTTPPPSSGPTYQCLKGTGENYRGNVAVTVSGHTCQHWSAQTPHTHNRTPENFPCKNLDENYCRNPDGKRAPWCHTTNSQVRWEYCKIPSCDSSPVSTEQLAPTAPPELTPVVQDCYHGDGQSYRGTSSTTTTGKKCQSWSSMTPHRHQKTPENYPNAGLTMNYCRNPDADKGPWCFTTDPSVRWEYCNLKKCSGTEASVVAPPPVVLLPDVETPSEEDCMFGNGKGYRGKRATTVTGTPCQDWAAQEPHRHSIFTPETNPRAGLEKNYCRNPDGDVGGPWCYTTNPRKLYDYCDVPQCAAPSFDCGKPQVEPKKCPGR
Chain of Plasminogen (P00747 581-810 limits assumed): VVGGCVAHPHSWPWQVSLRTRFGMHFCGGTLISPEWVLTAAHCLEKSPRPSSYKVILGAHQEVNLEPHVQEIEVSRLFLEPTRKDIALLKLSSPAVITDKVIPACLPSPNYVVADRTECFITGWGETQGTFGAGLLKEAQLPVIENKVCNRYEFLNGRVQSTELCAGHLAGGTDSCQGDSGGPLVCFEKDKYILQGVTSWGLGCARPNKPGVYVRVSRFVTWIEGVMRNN

Chain of Coagulation factor X (P00742 41-179 limits assumed): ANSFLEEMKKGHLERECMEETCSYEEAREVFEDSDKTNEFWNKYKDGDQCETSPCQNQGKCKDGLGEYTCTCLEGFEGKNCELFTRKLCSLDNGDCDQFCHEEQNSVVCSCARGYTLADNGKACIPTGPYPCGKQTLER
Chain of Coagulation factor X (P00742 235-488 limits assumed): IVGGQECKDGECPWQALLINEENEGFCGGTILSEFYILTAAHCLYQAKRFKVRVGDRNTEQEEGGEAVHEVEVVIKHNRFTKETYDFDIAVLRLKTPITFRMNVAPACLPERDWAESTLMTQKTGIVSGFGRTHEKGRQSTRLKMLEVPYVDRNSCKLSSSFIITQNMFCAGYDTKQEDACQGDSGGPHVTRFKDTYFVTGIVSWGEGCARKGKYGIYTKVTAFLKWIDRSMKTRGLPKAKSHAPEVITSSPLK
Chain of Furin (P09958 whole entry): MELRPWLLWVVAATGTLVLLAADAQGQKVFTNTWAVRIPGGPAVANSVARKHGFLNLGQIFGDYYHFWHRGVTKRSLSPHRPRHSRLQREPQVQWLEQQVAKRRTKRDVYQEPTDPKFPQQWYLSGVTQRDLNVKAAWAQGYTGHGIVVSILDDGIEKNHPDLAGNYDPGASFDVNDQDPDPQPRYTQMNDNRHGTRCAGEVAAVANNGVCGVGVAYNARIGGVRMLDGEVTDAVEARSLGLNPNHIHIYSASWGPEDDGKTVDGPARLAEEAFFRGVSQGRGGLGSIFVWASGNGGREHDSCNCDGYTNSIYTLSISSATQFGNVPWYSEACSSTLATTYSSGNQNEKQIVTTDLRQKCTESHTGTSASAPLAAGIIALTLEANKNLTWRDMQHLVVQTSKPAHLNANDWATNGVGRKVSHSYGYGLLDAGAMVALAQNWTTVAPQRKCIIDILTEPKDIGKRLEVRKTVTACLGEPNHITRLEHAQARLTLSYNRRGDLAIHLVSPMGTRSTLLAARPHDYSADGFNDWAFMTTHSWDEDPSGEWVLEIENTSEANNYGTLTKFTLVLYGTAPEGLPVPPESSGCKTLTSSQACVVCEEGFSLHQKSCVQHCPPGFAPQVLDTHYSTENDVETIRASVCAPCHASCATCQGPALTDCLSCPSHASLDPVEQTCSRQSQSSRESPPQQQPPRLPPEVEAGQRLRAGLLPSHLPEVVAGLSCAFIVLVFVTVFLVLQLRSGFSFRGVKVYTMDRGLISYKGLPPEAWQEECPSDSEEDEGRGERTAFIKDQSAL

Row | Compound | Ki (Furin) | inhibition [1] | Ki (Prothrombin) | Ki [2] | Ki (Coagulation factor X) | Ki (Plasminogen)
1 | N=C(N)N/N=C/c1ccc(/C=N/NC(=N)N)cc1 | 1.47 µM | 0% | 68 µM | – | – | –
2 | C/C(=N\NC(=N)N)c1cccc(/C(C)=N/NC(=N)N)c1 | 4.78 µM | 0% | – | – | – | –
3 | C/C(=N\NC(=N)N)c1ccccc1 | 273 µM | – | – | – | – | –
4 | N=C(N)NNC(=O)c1cccc(C(=O)NNC(=N)N)c1 | 27.9 µM | – | – | – | – | –
5 | C/C(=N\NC(=N)N)c1ccc(Oc2ccc(/C(C)=N/NC(=N)N)cc2)cc1 | 44 µM | – | – | – | – | –
6 | N=C(N)NNC(=O)c1ccccc1 | 376 µM | – | – | – | – | –
7 | C/C(=N\NC(=N)N)c1cc(N)cc(/C(C)=N/NC(=N)N)c1 | 1.82 µM | – | – | – | – | –
8 | C/C(=N\NC(=N)N)c1ccc(/C(C)=N/NC(=N)N)cc1 | 1.84 µM | 7.9% | 786 µM | – | – | –
9 | C/C(=N\NC(=N)N)c1cc(NC(=O)[C@H](N)CCCNC(=N)N)cc(/C(C)=N/NC(=N)N)c1 | 1.13 µM | – | 1000 µM | 68 µM | 1000 µM | 1000 µM
10 | N=C(N)N/N=C1\C/C(=N\NC(=N)N)c2ccccc21 | 17.3 µM | – | – | – | – | –
11 | NC(N)=NNC(=O)c1ccc(C(=O)NN=C(N)N)cc1 | 173 µM | – | 1000 µM | – | – | –
12 | N=C(N)N/N=C/c1cccc(/C=N/NC(=N)N)c1 | 11.5 µM | 4.4% | – | – | – | –
13 | N=C(N)N/N=C/c1ccccc1 | > 500 µM | – | – | – | – | –
14 | C/C(=N\NC(=N)N)c1cc(NS(=O)(=O)c2ccccc2)cc(/C(C)=N/NC(=N)N)c1 | 1.55 µM | – | 32 µM | 59 µM | 80 µM | 400 µM

Results, then the molecule that gave them:

Row | Ki (Furin) | inhibition [1] | Ki (Prothrombin) | Ki [2] | Ki (Coagulation factor X) | Ki (Plasminogen) | Compound
15 | 1.42 µM | – | 1000 µM | 110 µM | 1000 µM | 1000 µM | C/C(=N\NC(=N)N)c1cc(NC(=O)CCCCCNC(=N)N)cc(/C(C)=N/NC(=N)N)c1
16 | 1.35 µM | – | – | – | – | – | C/C(=N/NC(=N)N)c1cc(OCC(=O)Nc2ccccc2)cc(/C(C)=N\NC(=N)N)c1
17 | 0.58 µM | – | 0.86 µM | – | – | – | C/C(=N/NC(=N)N)c1cc(OCC(=O)Nc2cc(/C(C)=N\NC(=N)N)cc(/C(C)=N/NC(=N)N)c2)cc(/C(C)=N\NC(=N)N)c1
18 | 0.46 µM | 7.9% | 800 µM | 2.8 µM | 16 µM | 1000 µM | C/C(=N\NC(=N)N)c1cc(NC(=O)CCCNC(=N)N)cc(/C(C)=N/NC(=N)N)c1
19 | 1.13 µM | 7.7% | – | – | – | – | C/C(=N/NC(=N)N)c1cc(NC(=O)CC(=O)Nc2cc(/C(C)=N/NC(=N)N)cc(/C(C)=N/NC(=N)N)c2)cc(/C(C)=N/NC(=N)N)c1
20 | 1.04 µM | – | 1000 µM | 23 µM | 1000 µM | 1000 µM | C/C(=N\NC(=N)N)c1cc(NC(=O)CCCCNC(=N)N)cc(/C(C)=N/NC(=N)N)c1
21 | 5.61 µM | – | – | – | – | – | C/C(=N/NC(=N)N)c1cc(NC(=O)COc2ccccc2)cc(/C(C)=N/NC(=N)N)c1
22 | 1.2 µM | – | 1000 µM | 12 µM | 1000 µM | 110 µM | C/C(=N\NC(=N)N)c1cc(NC(=O)CCCN)cc(/C(C)=N/NC(=N)N)c1
23 | 1.94 µM | – | – | – | – | – | C/C(=N/NC(=N)N)c1cc(NC(=O)COc2ccc(/C(C)=N/NC(=N)N)cc2)cc(/C(C)=N/NC(=N)N)c1
24 | 1.46 µM | – | – | – | – | – | C/C(=N/NC(=N)N)c1cccc(OCC(=O)Nc2cc(/C(C)=N\NC(=N)N)cc(/C(C)=N/NC(=N)N)c2)c1
